Results collected from several papers.
Lines come from different studies, so protocols differ.
Target: Serine/threonine-protein kinase 36 (STK36, Homo sapiens, UniProt Q9NRP7)
Residues used in one study (Q9NRP7 1-1315): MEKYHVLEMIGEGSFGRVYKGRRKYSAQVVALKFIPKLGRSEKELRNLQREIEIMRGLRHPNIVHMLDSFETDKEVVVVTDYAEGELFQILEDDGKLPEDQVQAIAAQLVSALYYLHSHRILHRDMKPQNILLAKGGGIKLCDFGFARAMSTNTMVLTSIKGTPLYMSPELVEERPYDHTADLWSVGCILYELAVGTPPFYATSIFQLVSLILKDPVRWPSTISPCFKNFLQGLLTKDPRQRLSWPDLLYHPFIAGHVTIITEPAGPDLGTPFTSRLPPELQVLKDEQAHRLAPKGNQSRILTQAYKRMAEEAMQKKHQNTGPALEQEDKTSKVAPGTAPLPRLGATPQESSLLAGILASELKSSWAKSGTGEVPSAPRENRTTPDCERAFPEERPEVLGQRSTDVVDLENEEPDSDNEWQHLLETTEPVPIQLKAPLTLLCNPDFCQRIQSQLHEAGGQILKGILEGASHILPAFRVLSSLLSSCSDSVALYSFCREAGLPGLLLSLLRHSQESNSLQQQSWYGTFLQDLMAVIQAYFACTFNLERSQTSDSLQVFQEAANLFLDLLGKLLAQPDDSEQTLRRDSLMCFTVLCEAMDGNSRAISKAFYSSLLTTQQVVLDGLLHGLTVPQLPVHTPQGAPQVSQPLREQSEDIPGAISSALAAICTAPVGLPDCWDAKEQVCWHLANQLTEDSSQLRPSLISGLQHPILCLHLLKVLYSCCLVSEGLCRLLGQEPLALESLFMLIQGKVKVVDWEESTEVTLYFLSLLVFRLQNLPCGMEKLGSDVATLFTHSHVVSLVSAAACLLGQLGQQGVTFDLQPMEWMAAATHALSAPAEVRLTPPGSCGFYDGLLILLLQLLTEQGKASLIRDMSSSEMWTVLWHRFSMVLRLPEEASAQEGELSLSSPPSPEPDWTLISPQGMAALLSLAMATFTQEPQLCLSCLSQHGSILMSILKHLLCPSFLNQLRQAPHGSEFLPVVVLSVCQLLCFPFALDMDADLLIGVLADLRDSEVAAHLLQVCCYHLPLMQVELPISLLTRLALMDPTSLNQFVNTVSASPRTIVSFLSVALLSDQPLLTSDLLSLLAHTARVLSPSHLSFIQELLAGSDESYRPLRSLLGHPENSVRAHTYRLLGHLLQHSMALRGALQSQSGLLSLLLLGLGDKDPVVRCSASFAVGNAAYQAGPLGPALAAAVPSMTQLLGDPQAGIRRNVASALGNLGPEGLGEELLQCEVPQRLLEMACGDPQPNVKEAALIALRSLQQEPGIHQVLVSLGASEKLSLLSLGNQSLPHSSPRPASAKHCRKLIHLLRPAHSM

| Compound | assay | conditions | remaining binding |
| --- | --- | --- | --- |
| Nc1ncc2c(n1)-c1c([nH]c3ccc(C#CC4CC4)cc13)CCCC2 | binding, competition with immobilised ligand | 1 µM | 100% |
| COc1ncc2cc3ccccc3nc2c1C#N | cell-free assay, competition with immobilised ligand | 5 µM | 88% |
| c1cncc(-c2cccc(Nc3nccc(NC4CCCCC4)n3)c2)c1 | binding, competition with immobilised ligand | 10 µM | 49% |
| CNC(=O)[C@@H]1CC[C@@H](n2c(-c3ccc4cnccc4c3)nc3ccc(C(=O)NCc4cccc(C(N)=O)c4)cc32)C1 | binding, competition with immobilised ligand | 1 µM | 93% |
| O=C(NCCCN1CCOCC1)c1ccc(Nc2ncc(Cl)c(-c3ccc(Cl)s3)n2)cc1 | binding, competition with immobilised ligand | 1 µM | 6.2% |
| O=C(NCC1CCOCC1)c1n[nH]cc1NC(=O)c1c(F)cccc1F | binding, competition with immobilised ligand | 1 µM | 98% |
| c1ccc(N2CCN(Cc3nc4ccccc4[nH]3)CC2)nc1 | binding, competition with immobilised ligand | 1 µM | 84% |
| CN(CCCC(F)(F)F)c1nccc(-c2cnn3ncccc23)n1 | binding | 1 µM | 92% |
| CN(c1ccnc(CNc2nc(Nc3ccc4c(c3)CC(=O)N4)ncc2C(F)(F)F)n1)S(C)(=O)=O | cell-free assay, competition with immobilised ligand | 1 µM | 87% |
| CN(C)c1nccc(-c2cnc3ncccn23)n1 | binding | 1 µM | 99% |
| O=C(c1ccc(Nc2nccc(-c3cc4ccccc4s3)n2)cc1)N1CCC(N2CCCC2)CC1 | binding, competition with immobilised ligand | 1 µM | 11% |
| C[C@H]1CCN(c2nccc(-c3cnn4ncccc34)n2)C1 | binding | 1 µM | 100% |
| CN1CCN(c2cnc3c(C4CCN(C(=O)c5ccc(OC(F)(F)F)cc5N)CC4)ncnc3c2)CC1 | cell-free assay, competition with immobilised ligand | 1 µM | 75% |
| N[C@H]1CCN(c2nccc(-c3cnn4ncccc34)n2)C1 | binding | 1 µM | 62% |
| CNCc1ccccc1-c1csc([C@H](C)Nc2nc(C)nc3cc(OC)c(OC)cc23)c1 | cell-free assay, competition with immobilised ligand | 1 µM | 100% |
| CN(C)c1nccc(-c2cnn3ncccc23)n1 | binding | 1 µM | 100% |
| FC(F)(F)Oc1cccc(-c2cnc3ccc(-c4ccncc4)nn23)c1 | binding, competition with immobilised ligand | 5 µM | 95% |
| COc1cnc(Nc2cccc(S(N)(=O)=O)c2)nc1N1CCN(c2ccccc2)CC1 | binding, competition with immobilised ligand | 1 µM | 88% |
| Cc1c[nH]c2nccc(Oc3c(F)cc(Nc4cc(Cl)nc(N)n4)cc3F)c12 | cell-free assay, competition with immobilised ligand | 0.1 µM | 85% |
| O=C(c1ccc(Nc2ncc(Cl)c(-c3cc4ccccc4s3)n2)cc1)N1CCC(N2CCCC2)CC1 | binding, competition with immobilised ligand | 1 µM | 3.4% |
| CN(c1nccc(-c2cnn3ncccc23)n1)C1CC1 | binding | 1 µM | 100% |
| CC(=O)Nc1c(C(C)=O)c(=O)n(C)c2nc(-c3ccc(Cl)cc3Cl)c(-c3ccc(Cl)cc3)cc12 | cell-free assay, competition with immobilised ligand | 1 µM | 92% |
